According to ChEMBL document CHEMBL4706650, “Discovery of a Novel and Brain-Penetrant O-GlcNAcase Inhibitor via Virtual Screening, Structure-Based Analysis, and Rational Lead Optimization” (J Med Chem, 2021):
One block for each compound: values may come before it. Calls of active or inactive are those of the source. The rule behind the calls is not given here.

Experiments:
Protein O-GlcNAcase [1] = biological target: T1, Protein O-GlcNAcase (Homo sapiens, UniProt O60502); assay: Inhibition of full-length human OGA expressed in Expi293 (HEK293) cells using 4-methylumbelliferyl-N-acetyl-beta-D-glucosaminide dihydrate as fluorogenic substrate preincubated with enzyme followed by substrate addition and measured every 5 mins for 60 mins by fluorescence based analysis
T1 sequence (O60502 whole entry): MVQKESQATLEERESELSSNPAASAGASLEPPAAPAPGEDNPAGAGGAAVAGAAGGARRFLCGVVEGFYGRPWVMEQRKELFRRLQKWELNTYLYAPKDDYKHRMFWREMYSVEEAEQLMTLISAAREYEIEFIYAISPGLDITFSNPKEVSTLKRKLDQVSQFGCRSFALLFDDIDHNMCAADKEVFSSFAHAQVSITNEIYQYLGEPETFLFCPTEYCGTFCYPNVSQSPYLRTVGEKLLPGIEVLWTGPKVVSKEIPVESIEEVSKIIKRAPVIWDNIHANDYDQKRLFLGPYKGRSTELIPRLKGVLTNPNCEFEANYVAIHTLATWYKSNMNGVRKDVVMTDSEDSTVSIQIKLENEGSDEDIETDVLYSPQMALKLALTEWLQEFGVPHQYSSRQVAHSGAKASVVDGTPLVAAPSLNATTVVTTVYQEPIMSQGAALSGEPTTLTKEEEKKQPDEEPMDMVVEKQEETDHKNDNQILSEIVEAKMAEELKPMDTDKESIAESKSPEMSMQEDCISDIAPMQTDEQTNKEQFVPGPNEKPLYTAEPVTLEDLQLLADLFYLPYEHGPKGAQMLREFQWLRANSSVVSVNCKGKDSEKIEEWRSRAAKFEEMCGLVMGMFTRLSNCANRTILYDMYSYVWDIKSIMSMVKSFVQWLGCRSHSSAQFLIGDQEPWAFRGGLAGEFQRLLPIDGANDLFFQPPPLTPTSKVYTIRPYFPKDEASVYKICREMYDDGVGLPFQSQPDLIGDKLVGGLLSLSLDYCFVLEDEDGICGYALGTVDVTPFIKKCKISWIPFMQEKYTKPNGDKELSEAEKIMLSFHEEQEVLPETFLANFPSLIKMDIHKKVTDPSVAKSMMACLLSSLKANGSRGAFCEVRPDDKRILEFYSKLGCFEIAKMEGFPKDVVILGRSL
Outline: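 Human OGA, FLAG-tagged full length from transfected Expi293 cells, purified by anti-FLAG agarose and gel filtration, 1 nM. Buffer 50 mM NaH2PO4, 100 mM NaCl, 0.01% BSA, 0.01% Tween 20, 1 mM DTT, pH 7.4; 2 mM substrate added to start after compound, RT. Ex 355/em 460 nm; 0% control enzyme+DMSO, 100% no enzyme; IC50 by variable-slope sigmoidal fit.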

[2] = Inhibition of human placental beta-hexosaminidase using 4-methylumbelliferyl-N-acetyl-beta-D-glucosaminide dihydrate as fluorogenic substrate preincubated with enzyme followed by substrate addition and measured every 5 mins for 60 mins by fluorescence based analysis; type: tissue-based, Placenta
Outline: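 Placental β-hexosaminidase at 10 μunits/mL in 50 mM NaH2PO4, 100 mM NaCl, 0.01% BSA, 0.01% Tween 20, 1 mM DTT, pH 7.4. Compound added before 2 mM substrate, room temperature. Fluorescence ex 355/em 460 nm; inhibition versus enzyme+DMSO (0%) and no-enzyme (100%) wells; IC50 from variable-slope sigmoidal regression.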

[3] = Drug level in C57BL/6J mouse plasma at 30 mg/kg, po after 1 hrs by LC/MS-MS analysis; type: ADME, organism-based
Outline: (§1)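 Suspension in 0.5% (w/v) methylcellulose dosed orally at 30 mg/kg to C57Bl/6J mice (n = 3). Blood and brain taken at 0.5 and 1 h; plasma by centrifugation, brain homogenized in saline. Acetonitrile deproteinization with internal standard, supernatant diluted in 0.2% formic acid/10 mM ammonium formate (pH 3), LC/MS/MS quantitation.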

[4] = Unbound drug level in C57BL/6J mouse plasma at 30 mg/kg, po by equilibrium dialysis method; type: ADME, organism-based
Outline: (§2)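 Unbound fraction in mouse plasma and brain determined by equilibrium dialysis, with the fractions used to correct total plasma and brain levels after a 30 mg/kg oral dose in 0.5% methylcellulose.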

[5] = Drug level in C57BL/6J mouse brain at 30 mg/kg, po after 1 hrs by LC/MS-MS analysis; type: ADME, organism-based; details: read-out: Drug uptake; outline: as §1
[6] = Drug level in C57BL/6J mouse brain at 30 mg/kg, po after 0.5 hrs by LC/MS-MS analysis; type: ADME, organism-based; details: read-out: Drug uptake; outline: as §1
[7] = Unbound brain-to-plasma concentration ratio in C57BL/6J mouse at 30 mg/kg, po after 0.5 hrs by equilibrium dialysis; type: ADME, organism-based; details: read-out: K(p,uu,brain)
Outline: (§3)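 Oral dose of 30 mg/kg in 0.5% methylcellulose to C57Bl/6J mice (n = 3); plasma and brain levels at 0.5 and 1 h by LC/MS/MS. Unbound fractions in plasma and brain by equilibrium dialysis; Kp,uu = (fu,brain × Cbrain)/(fu,plasma × Cplasma).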

[8] = Unbound brain-to-plasma concentration ratio in C57BL/6J mouse at 30 mg/kg, po after 1 hrs by equilibrium dialysis; type: ADME, organism-based; details: read-out: K(p,uu,brain); outline: as §3
[9] = biological target: T2, Protein O-GlcNAcase (Homo sapiens) (UniProt O60502); assay: Inhibition of OGA in human SH-SY5Y cells assessed as increase in O-GIcNAcylated protein levels incubated for 48 hrs by in-cell Western assay relative to control; type: cell-based
T2 sequence (whole entry): T1 sequence (O60502 whole entry)
Outline: (§4)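 SH-SY5Y cells seeded ~1.8 × 10⁴/well on poly-D-lysine, compound for 48 h at 37 °C. Methanol fixation, 0.1% Triton X-100 permeabilization, blocking, then Alexa Fluor 700-labelled anti-O-GlcNAc RL2 (1:500, 60 min RT). Infrared imaging of integrated fluorescence, normalized to DMSO (100%) and medium (0%); EC50 as curve inflection point, Emax as maximal % increase.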

Protein O-GlcNAcase [10] = biological target: T1, Protein O-GlcNAcase; assay: Inhibition of OGA in human SH-SY5Y cells assessed as increase in O-GIcNAcylated protein levels incubated for 48 hrs by in-cell Western assay; type: cell-based; outline: as §4
[11] = Unbound drug level in C57BL/6J mouse brain at 30 mg/kg, po by equilibrium dialysis method; type: ADME, organism-based; outline: as §2
[12] = Drug level in C57BL/6J mouse plasma at 30 mg/kg, po after 0.5 hrs by LC/MS-MS analysis; type: ADME, organism-based; outline: as §1
[13] = biological target: T2, Protein O-GlcNAcase (Homo sapiens); assay: Competitive inhibition of full-length human OGA expressed in Expi293 (HEK293) cells assessed as increase in Km of substrate using varying concentrations of 4-methylumbelliferyl-N-acetyl-beta-D-glucosaminide dihydrate as fluorogenic substrate at 0.48 to 60 nM measured for 60 mins by fluorescence based analysis; details: dose 0.48-60 nM
Outline: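 Full-length human OGA (FLAG-purified, gel filtration) at 1 nM final, in 50 mM NaH2PO4, 100 mM NaCl, 0.01% BSA, 0.01% Tween 20, 1 mM DTT, pH 7.4. Substrate serially diluted 2-fold from 2 mM at several inhibitor levels. Fluorescence read over 60 min (ex 355/em 460 nm); Vmax and Km from Michaelis–Menten nonlinear fit.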

[14] = biological target: T2, Protein O-GlcNAcase (Homo sapiens); assay: Inhibition of full-length human OGA expressed in Expi293 (HEK293) cells using 4-methylumbelliferyl-N-acetyl-beta-D-glucosaminide dihydrate as fluorogenic substrate at 10 uM preincubated with enzyme followed by substrate addition and measured every 5 mins for 60 mins by fluorescence based analysis
Homo sapiens = species on record: Homo sapiens; assay: Inhibition of human placental beta-hexosaminidase using 4-methylumbelliferyl-N-acetyl-beta-D-glucosaminide dihydrate as fluorogenic substrate at 10 uM preincubated with enzyme followed by substrate addition and measured every 5 mins for 60 mins by fluorescence based analysis; type: tissue-based; details: Placenta

SMILES: OC1CCN(c2ccnc(NCCc3ccccc3)n2)CC1
IC50 (Protein O-GlcNAcase [1]): > 10000 nM

SMILES: c1ccc(CCNc2nccc(N3CCOCC3)n2)cc1
IC50 (Protein O-GlcNAcase [1]): 4700 nM

SMILES: COC1CCN(c2ccnc(NCCc3ccccc3)n2)CC1
IC50 (Protein O-GlcNAcase [1]): 970 nM

SMILES: CC1CCN(c2ccnc(NCc3cn(C)cn3)n2)CC1 [TP-040]
IC50 [2]: > 10000 nM
concentration at 1 h [3]: 1900 ng/mL
fraction unbound [4]: 0.53
IC50 (Protein O-GlcNAcase [1]): 46 nM
concentration at 1 h [5]: 2600 ng/g
concentration at 0.5 h [6]: 2700 ng/g
Kp uu at 0.5 h [7]: 0.25
Kp uu at 1 h [8]: 0.36
Emax [9]: 143%
EC50 (Protein O-GlcNAcase [10]): 450 nM
fraction unbound [11]: 0.14
concentration at 0.5 h [12]: 2800 ng/mL

SMILES: CC1CCN(c2ccnc(NCCc3ccccc3)n2)CC1
IC50 (Protein O-GlcNAcase [1]): 24 nM
inhibition [13]: Active

SMILES: CC1CCN(c2ccnc(NCCc3ccccn3)n2)CC1
IC50 (Protein O-GlcNAcase [1]): 360 nM

SMILES: CC1CCN(c2ccnc(NCCc3cccnc3)n2)CC1
IC50 (Protein O-GlcNAcase [1]): 31 nM

Second part, the compound after the results:

IC50 (Protein O-GlcNAcase [1]): 18 nM
SMILES: CC1CCN(c2ccnc(NCc3cccnc3)n2)CC1

IC50 (Protein O-GlcNAcase [1]): 41 nM
inhibition [14]: > 50%
inhibition (Homo sapiens): inactive
SMILES: CC1CCN(c2ccnc(NC(C)CN3CCN(C)CC3)n2)CC1 (centres undefined)

IC50 (Protein O-GlcNAcase [1]): > 10000 nM
SMILES: CN1CCN(c2ccnc(NCCc3ccccc3)n2)CC1 [TP-040n]
